Source: ChEMBL document CHEMBL4219162, “Adamantane amine-linked chloroquinoline derivatives as chloroquine resistance modulating agents in Plasmodium falciparum” (Bioorg Med Chem Lett, 2018)

Legend:
[1] = test system: Plasmodium falciparum; assay: Antimalarial activity against chloroquine-sensitive Plasmodium falciparum NF54 infected in normal type A human erythrocytes incubated for 72 hrs by spectrophotometry based parasite lactate dehydrogenase assay; format: functional, organism-based; conditions: NF54, 72 h
Method in brief: (§1)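 Modified parasite lactate dehydrogenase (pLDH) assay run in parallel on CQ-sensitive NF54 and CQ-resistant K1 strains, with chloroquine as positive control. […], 37 °C, and the readout gave IC50.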

[2] = Resistance index, ratio of IC50 for chloroquine-resistant Plasmodium falciparum K1 infected in normal type A human erythrocytes to IC50 for chloroquine-sensitive Plasmodium falciparum NF54 infected in normal type A human erythrocytes; format: functional
Method in brief: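 Resistance index computed as IC50 against K1 divided by IC50 against NF54, both from the pLDH assay.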

[3] = test system: Plasmodium falciparum; assay: Antimalarial activity against chloroquine-resistant Plasmodium falciparum K1 infected in normal type A human erythrocytes incubated for 72 hrs by spectrophotometry based parasite lactate dehydrogenase assay; format: functional, organism-based; conditions: K1, 72 h; method in brief: as §1
[4] = Selectivity index, ratio of IC50 for CHO cells to IC50 for chloroquine-resistant Plasmodium falciparum K1 infected in normal type A human erythrocytes; format: toxicity, cell-based; conditions: Chinese hamster; read-out: Ratio IC50
Method in brief: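 Selectivity index computed as IC50 in Chinese hamster ovary cells, measured by MTT reduction to formazan, divided by IC50 against K1 from the pLDH assay.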

[5] = test system: CHO; assay: Cytotoxicity against CHO cells by MTT assay; format: cell-based; conditions: Cricetulus griseus
Method in brief: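 Chinese hamster ovary cell growth and survival read by viable-cell reduction of yellow MTT to purple-blue formazan. IC50 derived. Emetine served as the cytotoxic reference drug.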

[6] = Reversal modification index, ratio of IC50 for chloroquine-resistant Plasmodium falciparum K1 infected in normal type A human erythrocytes to IC50 for chloroquine-sensitive Plasmodium falciparum NF54 infected in normal type A human erythrocytes relative to […]; format: functional
Method in brief: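 Reversal modification index taken as the resistance index (IC50 K1/IC50 NF54) of each compound relative to the resistance index of chloroquine.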

[7] = test system: Plasmodium falciparum; assay: Potency index, ratio of IC50 for […] to IC50 for test compound for antimalarial activity against chloroquine-resistant Plasmodium falciparum K1 infected in normal type A human erythrocytes incubated for 72 hrs by spectrophotometry based parasite lactate dehydrogenase assay; format: functional
[8] = Aqueous stability of the compound in pH 4.5 HEPES-buffer at 1 mg/ml at 37 degC after 72 hrs by UV spectroscopic method; format: physicochemical; conditions: pH 4.5, 72 h
Method in brief: (§2)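 Test compound at 1 mg/ml in aqueous HEPES-containing buffer, held at 37 °C for 72 h to check for degradation. pH 7.4 matches the pLDH antimalarial assay medium. pH 4.5 approximates the parasite's acidic digestive vacuole. Conditions mirror the pLDH assay procedure.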

[9] = Aqueous stability of the compound in pH 7.4 HEPES-buffer at 1 mg/ml at 37 degC after 72 hrs by UV spectroscopic method; format: physicochemical; conditions: pH 7.4, 72 h; method in brief: as §2

Row | SMILES | IC50 [1] [nM] | Ratio IC50 [2] | IC50 [3] [nM] | selectivity ratio [4] | IC50 [5] [nM] | Ratio IC50 [6] | Ratio IC50 [7] | Stability [8] | Stability [9]
1 | OC12CC3CC(CC(C3)N1CCCCCCNc1ccnc3cc(Cl)ccc13)C2 | 112 | 3.81 | 284 | 285 | 80800 | 10.09 | – | – | –
2 | OC12CC3CC(CC(C3)N1CCNc1ccnc3cc(Cl)ccc13)C2 | 46.9 | 2.11 | 98.9 | > 2820 | > 279000 | 18.23 | 3 - 4 | – | –
3 | OC12CC3CC(CC(C3)N1CCCNc1ccnc3cc(Cl)ccc13)C2 | 22.3 | 4.34 | 96.8 | 467 | 45200 | 8.86 | 3 - 4 | – | –
4 | OC12CC3CC(CC(C3)N1CCCCNc1ccnc3cc(Cl)ccc13)C2 | 33.9 | 5.84 | 198 | 191 | 37900 | 6.59 | – | – | –
5 | Clc1ccc2c(NCCCCCCN=C3C4CC5CC(C4)CC3C5)ccnc2c1 | 113 | 14.02 | 1580 | 104 | > 103000 | 2.74 | – | – | –
6 | Clc1ccc2c(NCCCN=C3C4CC5CC(C4)CC3C5)ccnc2c1 | 5 | – | 192 | 346 | 66400 | 2.4 | – | Unstable | Stable
7 | OC12C3C4CC5C6C4C1C6C(C53)N2CCNc1ccnc2cc(Cl)ccc12 (centres undefined) | 9.84 | 7.36 | 72.6 | 131 | – | 5.22 | – | – | –
8 | Clc1ccc2c(NCCN=C3C4CC5CC(C4)CC3C5)ccnc2c1 | 26.3 | 3.56 | 93.8 | 1050 | 98500 | 10.8 | 3 - 4 | – | –
9 | Clc1ccc2c(NCCCCN=C3C4CC5CC(C4)CC3C5)ccnc2c1 | 108 | 7.23 | 784 | 73 | 57100 | 5.32 | – | – | –
10 | CCN(CC)CCCC(C)Nc1ccnc2cc(Cl)ccc12 (centres undefined) [CHLOROQUINE] | – | – | – | – | 57800 | – | – | – | –
11 | CC[C@H]1CN2CCc3cc(OC)c(OC)cc3[C@@H]2C[C@@H]1C[C@H]1NCCc2cc(OC)c(OC)cc21 [EMETINE] | – | – | – | – | 130 | – | – | – | –
